In ChEMBL document CHEMBL1147109, “Genetic elements carrying erm(B) in Streptococcus pyogenes and association with tet(M) tetracycline resistance gene” (2007):
≈ marks a conversion by molar mass, not a printed value.

Experiments:
Streptococcus pyogenes [1] = test: Antimicrobial activity against erythromycin-resistant Streptococcus pyogenes C-105 transconjugated with erm(B) and tet(M) genes; type: functional
Summary of the method: (§1)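 Transconjugants came from membrane-filter mating of the donor strain into recipient S. pyogenes 12RF (rifampin- and fusidic acid-resistant), done at least three times, and were confirmed by PCR to carry erm(B) and tet(M). MICs were then determined by broth microdilution to CLSI recommendations, with S. pneumoniae ATCC 49619 as quality control.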

Streptococcus pyogenes [2] = test: Antimicrobial activity against erythromycin-resistant Streptococcus pyogenes A-3 transconjugated with erm(B) and tet(M) genes; type: functional; summary of the method: as §1
Streptococcus pyogenes [3] = test: Antimicrobial activity against tetracyclin-resistant Streptococcus pyogenes C-105 transconjugated with erm(B) and tet(M) genes; type: functional; summary of the method: as §1
Streptococcus pyogenes [4] = test: Antimicrobial activity against erythromycin-resistant Streptococcus pyogenes D-112 transconjugated with erm(B) and tet(M) genes; type: functional; summary of the method: as §1
Streptococcus pyogenes [5] = test: Antimicrobial activity against erythromycin-resistant Streptococcus pyogenes B-83 transconjugated with erm(B) and tet(M) genes; type: functional; summary of the method: as §1
Streptococcus pyogenes [6] = test: Antimicrobial activity against erythromycin-resistant Streptococcus pyogenes E-115 transconjugated with erm(B) and tet(M) genes; type: functional; summary of the method: as §1
Streptococcus pyogenes [7] = test: Antimicrobial activity against tetracycline-resistant Streptococcus pyogenes cMLS isolate C expressing tet(M), Xis, tnpA, tnpR gene
Streptococcus pyogenes [8] = test: Antimicrobial activity against Streptococcus pyogenes iMLS-A isolate A expressing tet(M), tndX gene; type: functional
Summary of the method: (§2)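 Broth microdilution MICs per CLSI against clinical S. pyogenes isolates carrying erm(B); S. pneumoniae ATCC 49619 as quality control. For some isolates, tetracycline MICs were also read after induction: colonies from overnight brain heart infusion agar were grown on brain heart infusion agar with or without subinhibitory tetracycline (0.05 μg/ml), harvested within 20 h, then tested.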

Streptococcus pyogenes [9] = test: Antimicrobial activity against tetracycline-susceptible Streptococcus pyogenes cMLS isolate E expressing tet(M), tndX gene; type: functional; summary of the method: as §2
Streptococcus pyogenes [10] = test: Antimicrobial activity against tetracycline-susceptible Streptococcus pyogenes cMLS isolate expressing erm(B); type: functional; summary of the method: as §2
Streptococcus pyogenes [11] = test: Antimicrobial activity against Streptococcus pyogenes cMLS isolate B expressing tet(M), int, Xis gene; type: functional
Summary of the method: (§3)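 Broth microdilution MICs run to CLSI recommendations on clinical erm(B)-carrying S. pyogenes isolates, with S. pneumoniae ATCC 49619 as quality control. In some isolates, tetracycline MICs were also measured on cells grown for no longer than 20 h on brain heart infusion agar, with or without subinhibitory tetracycline (0.05 μg/ml).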

Streptococcus pyogenes [12] = test: Antimicrobial activity against tetracyclin-resistant Streptococcus pyogenes cMLS isolate expressing erm(B); type: functional; summary of the method: as §3
Streptococcus pyogenes [13] = test: Antimicrobial activity against tetracycline-susceptible Streptococcus pyogenes iMLS-A isolate expressing erm(B); type: functional; summary of the method: as §2
Streptococcus pyogenes [14] = test: Antimicrobial activity against tetracycline-susceptible Streptococcus pyogenes cMLS isolate D expressing tet(M), Xis, tnpA, tnpR gene; type: functional; summary of the method: as §2
Streptococcus pyogenes [15] = test: Antimicrobial activity against tetracycline-susceptible Streptococcus pyogenes cMLS isolate G expressing tnpA, tnpR gene; type: functional; summary of the method: as §2
Streptococcus pyogenes [16] = test: Antimicrobial activity against tetracycline-susceptible Streptococcus pyogenes cMLS isolate F; type: functional; summary of the method: as §2

Compound	MIC (Streptococcus pyogenes [1])	MIC (Streptococcus pyogenes [2])	MIC (Streptococcus pyogenes [3])	MIC (Streptococcus pyogenes [4])	MIC (Streptococcus pyogenes [5])	MIC (Streptococcus pyogenes [6])	MIC (Streptococcus pyogenes [7])	MIC (Streptococcus pyogenes [8])	MIC (Streptococcus pyogenes [9])	MIC (Streptococcus pyogenes [10])	MIC (Streptococcus pyogenes [11])	MIC (Streptococcus pyogenes [12])	MIC (Streptococcus pyogenes [13])	MIC (Streptococcus pyogenes [14])	MIC (Streptococcus pyogenes [15])	MIC (Streptococcus pyogenes [16])
CC[C@H]1OC(=O)[C@H](C)[C@@H](O[C@H]2C[C@@](C)(OC)[C@@H](O)[C@H](C)O2)[C@H](C)[C@@H](O[C@@H]2O[C@H](C)C[C@H](N(C)C)[C@H]2O)[C@](C)(O)C[C@@H](C)C(=O)[C@H](C)[C@@H](O)[C@]1(C)O [ERYTHROMYCIN]	> 128 µg/mL	> 128 µg/mL	> 128 µg/mL	> 128 µg/mL	> 128 µg/mL	> 128 µg/mL	–	–	–	–	–	–	–	–	–	–
CN(C)[C@@H]1C(O)=C(C(N)=O)C(=O)[C@@]2(O)C(O)=C3C(=O)c4c(O)cccc4[C@@](C)(O)[C@H]3C[C@@H]12 [TETRACYCLINE]	32 µg/mL (≈ 72 µM)	0.25 µg/mL (≈ 0.563 µM)	32 µg/mL (≈ 72 µM)	0.25 µg/mL (≈ 0.563 µM)	32 µg/mL (≈ 72 µM)	0.25 µg/mL (≈ 0.563 µM)	32 µg/mL (≈ 72 µM)	0.125 µg/mL (≈ 0.281 µM)	0.125 µg/mL (≈ 0.281 µM)	≤ 0.125 µg/mL	32 µg/mL (≈ 72 µM)	32 µg/mL (≈ 72 µM)	≤ 0.125 µg/mL	0.125 µg/mL (≈ 0.281 µM)	0.125 µg/mL (≈ 0.281 µM)	0.125 µg/mL (≈ 0.281 µM)
